Assay results from different studies.
Each line is one published result; the experiments were not run side by side.
Organism: Plasmodium falciparum
Observed: parasite growth
Technique: SYBR Green

SMILES | system | setting | measurement | result
CCCCCNC[C@H](O)c1cc(Cl)cc2c1-c1ccc(Cl)cc1C2 | W2 | 48 h, drug-resistant strain, blood stage | IC50 | 3.7 nM
CCN(CC)CCCC(C)Nc1ccnc2cc(Cl)ccc12 (stereo not shown) | DD2 | drug-resistant strain, blood stage | IC50 | 848 nM
COCC(=O)N1CCC[C@H](C(=O)NCc2nc(-c3ccccc3)cs2)C1 | DD2 | 72 h, blood stage | EC50 | 69 nM
O=C1c2[nH]cc3c2C(=NCC3)c2c(-c3ccc(O)cc3)c[nH]c21 | 3D7 | blood stage | IC50 | 2090 nM
COc1ccccc1C(=O)/C=C/c1cn(Cc2cn(-c3ccnc4cc(Cl)ccc34)nn2)c2ccccc12 | 3D7 | 10 µM, blood stage | inhibition | > 50%
COCC(=O)N1CCC[C@H](C(=O)NCc2nc(-c3ccc(C#N)cc3)cs2)C1 | DD2 | 72 h, blood stage | EC50 | 18 nM
CCN(CC)CCCC(C)Nc1ccnc2cc(Cl)ccc12 (stereo not shown) | MDR, TM90 | 72 h, drug-resistant strain, blood stage | IC50 | 354 nM
O[C@@H](CNCCCC(F)(F)F)c1cc(Cl)cc2c1-c1ccc(Cl)cc1C2 | W2 | 48 h, drug-resistant strain, blood stage | IC50 | 3.8 nM
Cn1cc2c3c1C(=O)C(N)=CC3=[N+](C)CC2 | 3D7 | blood stage | IC50 | 1140 nM
CCCN(CCc1cccs1)[C@H]1CCc2c(O)cccc2C1 | DD2 | 48 h, drug-resistant strain, blood stage | IC50 | 9270 nM
O[C@H](CNCCN1CCN(C(c2ccccc2)c2ccccc2)CC1)c1cc(Cl)cc2c1-c1ccc(Cl)cc1C2 | W2 | 48 h, drug-resistant strain, blood stage | IC50 | 13 nM
Cc1cc(Nc2ccc(S(F)(F)(F)(F)F)cc2)n2nc(C(C)(F)F)nc2n1 | DD2 | blood stage | EC50 | 8.5 nM
C[N+]1=C2C=C(NCCc3ccc(O)cc3)C(=O)c3[nH]cc(c32)CC1 | DD2 | blood stage | IC50 | 28.3 nM
COc1ccc(C2CC3=C(C(=O)O2)C(c2ccccc2Cl)C(C(=O)OC(C)(C)C)=C(C)N3)cc1OC (mixture of isomers) | 3D7 | 72 h, blood stage | EC50 | > 13000 nM
O[C@H](CN[C@H](COCC1CC1)Cc1ccccc1)c1cc(Cl)cc2c1-c1ccc(Cl)cc1C2 | W2 | 48 h, drug-resistant strain, blood stage | IC50 | 2.8 nM
C[N+]1=C2C=C(N)C(=O)c3[nH]cc(c32)CC1 | W2 | blood stage | IC50 | 681 nM
CC(C)C[C@@H](C=O)NC(=O)[C@H](CC(C)C)NC(=O)[C@H](CC(C)C)NC(=O)OCc1ccccc1 | DD2 | blood stage | EC50 | 69 nM
O=C1C(NCCc2c[nH]c3ccccc23)=CC2=NCCc3c[nH]c1c32 | 3D7 | blood stage | IC50 | 160 nM
CCCCCCNC[C@@H](O)c1cc(Cl)cc2c1-c1ccc(Cl)cc1C2 | W2 | 48 h, drug-resistant strain, blood stage | IC50 | 6.5 nM
Cn1cc2c3c1C(=O)C(N)=CC3=NCC2 | W2 | blood stage | IC50 | 5770 nM
CCCCCCCNC[C@@H](O)c1cc(Cl)cc2c1-c1ccc(Cl)cc1C2 | W2 | 48 h, drug-resistant strain, blood stage | IC50 | 4.7 nM
O=Cc1cn(Cc2cn(-c3ccnc4cc(Cl)ccc34)nn2)c2ccccc12 | 3D7 | 10 µM, blood stage | inhibition | 24.5%
